What was measured:
Format in all cases: functional
NCI-H322M = assay: Cytotoxicity against human NCI-H322M cells
How it was run: (§1)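 Tested in a 60-cell-line human tumor panel screen; the read-out is growth inhibition, reported as GI50 for each cell line.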

TK-10 = assay: Cytotoxicity against human TK10 cells
How it was run: (§2)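 Cell line run as part of the 60-cell-line screening panel; growth inhibition was reported as a GI50 for each line.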

SF-295 = assay: Cytotoxicity against human SF295 cells; how it was run: as §1
HOP-62 = assay: Cytotoxicity against human HOP62 cells; how it was run: as §1
SF-268 = assay: Cytotoxicity against human SF268 cells; how it was run: as §1
IGROV-1 = assay: Cytotoxicity against human IGROV1 cells; how it was run: as §1
[1] = Cytotoxicity against human OVCAR4 cells; how it was run: as §1
[2] = Cytotoxicity against human OVCAR5 cells; how it was run: as §1
MCF7 = assay: Cytotoxicity against human MCF7 cells; how it was run: as §1
SN12C = assay: Cytotoxicity against human SN12C cells; how it was run: as §1
[3] = Cytotoxicity against human UACC62 cells; how it was run: as §2
HCC 2998 = assay: Cytotoxicity against human HCC2998 cells; how it was run: as §1
A498 = assay: Cytotoxicity against human A498 cells; how it was run: as §1
[4] = Cytotoxicity against human UACC257 cells; how it was run: as §2
SK-MEL-5 = assay: Cytotoxicity against human SK-MEL-5 cells; how it was run: as §1
SK-OV-3 = assay: Cytotoxicity against human SKOV3 cells; how it was run: as §1
HT-29 = assay: Cytotoxicity against human HT-29 cells; how it was run: as §1
CAKI-1 = assay: Cytotoxicity against human Caki1 cells; how it was run: as §1
NCI-H460 = assay: Cytotoxicity against human NCI-H460 cells; how it was run: as §1
SR = assay: Cytotoxicity against human SR cells; how it was run: as §2
SK-MEL-2 = assay: Cytotoxicity against human SK-MEL-2 cells; how it was run: as §1
SNB-19 = assay: Cytotoxicity against human SNB19 cells; how it was run: as §1
HCT-116 = assay: Cytotoxicity against human HCT116 cells; how it was run: as §1
786-0 = assay: Cytotoxicity against human 786-0 cells; how it was run: as §1
MDA-MB-435 = assay: Cytotoxicity against human MDA-MB-435 cells; how it was run: as §1
MOLT-4 = assay: Cytotoxicity against human MOLT4 cells; how it was run: as §1
[5] = Cytotoxicity against human NCI-ADR-RES cells; how it was run: as §1
KM12 = assay: Cytotoxicity against human KM12 cells; how it was run: as §1
CCRF-CEM = assay: Cytotoxicity against human CCRF-CEM cells
COLO 205 = assay: Cytotoxicity against human COLO205 cells; how it was run: as §1
ACHN = assay: Cytotoxicity against human ACHN cells; how it was run: as §1
U-251 = assay: Cytotoxicity against human U251 cells; how it was run: as §2
SF-539 = assay: Cytotoxicity against human SF539 cells; how it was run: as §1
[6] = Cytotoxicity against human HCT15 cells; how it was run: as §1
MDA-MB-231 = assay: Cytotoxicity against human MDA-MB-231 cells; how it was run: as §1
LOX IMVI = assay: Cytotoxicity against human LOXIMVI cells; how it was run: as §1
T47D = assay: Cytotoxicity against human T47D cells; how it was run: as §2
HL-60(TB) = assay: Cytotoxicity against human HL-60(TB) cells
How it was run: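 Tested within the NCI 60-cell-line screen, with GI50 as the read-out. Values are the average of two independent experiments. The lowest concentration tested was 10 nM.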

A549 = assay: Cytotoxicity against human A549 cells; how it was run: as §1
DU-145 = assay: Cytotoxicity against human DU145 cells; how it was run: as §1
BT-549 = assay: Cytotoxicity against human BT549 cells; how it was run: as §1
SNB-75 = assay: Cytotoxicity against human SNB75 cells; how it was run: as §2
PC-3 = assay: Cytotoxicity against human PC3 cells; how it was run: as §1
[7] = read-out: pLC50 (the source's name) (converted)

COc1cc(/C=C/c2cc(O)c3c(C/C=C(\C)CCC=C(C)C)c[nH]c3c2)cc2c1O[C@]1(C)CC[C@@H](O)C(C)(C)[C@H]1C2
GI50 (NCI-H322M): 60.3 µM
CC50 (NCI-H322M; [7]): > 100 µM
TGI (NCI-H322M; read-out: pTGI (converted)): > 100 µM
GI50 (TK-10): 16.6 µM
LC50 (TK-10): > 100 µM
TGI (TK-10; read-out: pTGI (converted)): > 100 µM
GI50 (SF-295; read-out: GI50): 0.11 µM
GI50 (SF-295; read-out: pGI50 (converted)): 0.112 µM
CC50 (SF-295; [7]): 2.88 µM
TGI (SF-295; read-out: pTGI (converted)): 0.417 µM
GI50 (HOP-62): 0.794 µM
CC50 (HOP-62; [7]): 8.71 µM
TGI (HOP-62; read-out: pTGI (converted)): 2.75 µM
GI50 (SF-268): 2.75 µM
CC50 (SF-268; [7]): > 100 µM
TGI (SF-268; read-out: pTGI (converted)): > 100 µM
GI50 (IGROV-1): 1.62 µM
CC50 (IGROV-1; [7]): > 100 µM
TGI (IGROV-1; read-out: pTGI (converted)): > 100 µM
GI50 ([1]; OVCAR-4): 6.46 µM
CC50 ([1]; OVCAR-4, read-out: pLC50 (the source's name) (converted)): > 100 µM
TGI ([1]; OVCAR-4, read-out: pTGI (converted)): > 100 µM
GI50 ([2]; OVCAR-5): 15.1 µM
CC50 ([2]; OVCAR-5, read-out: pLC50 (the source's name) (converted)): > 100 µM
TGI ([2]; OVCAR-5, read-out: pTGI (converted)): > 100 µM
GI50 (MCF7): 0.617 µM
LC50 (MCF7): 8.51 µM
TGI (MCF7; read-out: pTGI (converted)): 2.45 µM
GI50 (SN12C): 60.3 µM
LC50 (SN12C): > 100 µM
TGI (SN12C; read-out: pTGI (converted)): > 100 µM
GI50 ([3]; UACC-62): 1.26 µM
CC50 ([3]; UACC-62, read-out: pLC50 (the source's name) (converted)): > 100 µM
TGI ([3]; UACC-62, read-out: pTGI (converted)): 4.68 µM
GI50 (HCC 2998): 4.9 µM
CC50 (HCC 2998; [7]): > 100 µM
TGI (HCC 2998; read-out: pTGI (converted)): 36.3 µM
GI50 (A498): 1.2 µM
CC50 (A498; [7]): > 100 µM
TGI (A498; read-out: pTGI (converted)): 9.77 µM
GI50 ([4]; UACC-257): 9.12 µM
CC50 ([4]; UACC-257, read-out: pLC50 (the source's name) (converted)): > 100 µM
TGI ([4]; UACC-257, read-out: pTGI (converted)): 49 µM
GI50 (SK-MEL-5): 1.07 µM
CC50 (SK-MEL-5; [7]): 5.37 µM
TGI (SK-MEL-5; read-out: pTGI (converted)): 2.4 µM
GI50 (SK-OV-3): 5.13 µM
LC50 (SK-OV-3): > 100 µM
TGI (SK-OV-3; read-out: pTGI (converted)): > 100 µM
GI50 (HT-29): 0.219 µM
CC50 (HT-29; [7]): 20.4 µM
TGI (HT-29; read-out: pTGI (converted)): 1.66 µM
GI50 (CAKI-1): 0.447 µM
LC50 (CAKI-1): 7.76 µM
TGI (CAKI-1; read-out: pTGI (converted)): 1.82 µM
GI50 (NCI-H460): 1.2 µM
CC50 (NCI-H460; [7]): 57.5 µM
TGI (NCI-H460; read-out: pTGI (converted)): 6.61 µM
GI50 (SR): 0.55 µM
CC50 (SR; [7]): > 100 µM
TGI (SR; read-out: pTGI (converted)): 29.5 µM
GI50 (SK-MEL-2): 0.871 µM
CC50 (SK-MEL-2; [7]): > 100 µM
TGI (SK-MEL-2; read-out: pTGI (converted)): 18.2 µM
GI50 (SNB-19): 2.45 µM
CC50 (SNB-19; [7]): > 100 µM
TGI (SNB-19; read-out: pTGI (converted)): > 100 µM
GI50 (HCT-116): 1.38 µM
CC50 (HCT-116; [7]): > 100 µM
TGI (HCT-116; read-out: pTGI (converted)): 22.9 µM
GI50 (786-0): 0.0468 µM
LC50 (concentration killing 50% of cells) (786-0): 5.62 µM
TGI (786-0; read-out: pTGI (converted)): 1.12 µM
GI50 (MDA-MB-435): 4.07 µM
CC50 (MDA-MB-435; [7]): > 100 µM
TGI (MDA-MB-435; read-out: pTGI (converted)): > 100 µM
GI50 (MOLT-4): 0.282 µM
CC50 (MOLT-4; [7]): > 100 µM
TGI (MOLT-4; read-out: pTGI (converted)): 2.51 µM
GI50 [5]: 46.8 µM
CC50 [5, 7]: > 100 µM
TGI ([5]; read-out: pTGI (converted)): > 100 µM
GI50 (KM12): 0.525 µM
CC50 (KM12; [7]): 5.37 µM
TGI (KM12; read-out: pTGI (converted)): 1.78 µM
GI50 (CCRF-CEM): 0.724 µM
CC50 (CCRF-CEM; [7]): > 100 µM
TGI (CCRF-CEM; read-out: pTGI (converted)): > 100 µM
GI50 (COLO 205): 0.331 µM
CC50 (COLO 205; [7]): 6.31 µM
TGI (COLO 205; read-out: pTGI (converted)): 1.02 µM
GI50 (ACHN): 7.24 µM
LC50 (concentration killing 50% of cells) (ACHN): > 100 µM
TGI (ACHN; read-out: pTGI (converted)): > 100 µM
GI50 (U-251): 0.603 µM
CC50 (U-251; [7]): > 100 µM
TGI (U-251; read-out: pTGI (converted)): > 100 µM
GI50 (SF-539): 0.229 µM
CC50 (SF-539; [7]): 6.03 µM
TGI (SF-539; read-out: pTGI (converted)): 1.45 µM
GI50 ([6]; HCT-15): 0.741 µM
CC50 ([6]; HCT-15, read-out: pLC50 (the source's name) (converted)): 53.7 µM
TGI ([6]; HCT-15, read-out: pTGI (converted)): 6.76 µM
GI50 (MDA-MB-231): 1.1 µM
LC50 (MDA-MB-231): 85.1 µM
TGI (MDA-MB-231; read-out: pTGI (converted)): 6.31 µM
GI50 (LOX IMVI): 1.26 µM
CC50 (LOX IMVI; [7]): 29.5 µM
TGI (LOX IMVI; read-out: pTGI (converted)): 4.79 µM
GI50 (T47D): 6.92 µM
CC50 (T47D; [7]): > 100 µM
TGI (T47D; read-out: pTGI (converted)): > 100 µM
GI50 (HL-60(TB)): 0.398 µM
CC50 (HL-60(TB); [7]): > 100 µM
TGI (HL-60(TB); read-out: pTGI (converted)): 12.3 µM
GI50 (A549): 2.57 µM
CC50 (A549; [7]): > 100 µM
TGI (A549; read-out: pTGI (converted)): > 100 µM
GI50 (DU-145): 5.37 µM
LC50 (50% lethal concentration) (DU-145): > 100 µM
TGI (DU-145; read-out: pTGI (converted)): > 100 µM
GI50 (BT-549): 0.525 µM
CC50 (BT-549; [7]): > 100 µM
TGI (BT-549; read-out: pTGI (converted)): > 100 µM
GI50 (SNB-75): 0.245 µM
CC50 (SNB-75; [7]): > 100 µM
TGI (SNB-75; read-out: pTGI (converted)): 3.63 µM
GI50 (PC-3): 0.457 µM
LC50 (PC-3): > 100 µM
TGI (PC-3; read-out: pTGI (converted)): 24.5 µM
